In ChEMBL document CHEMBL4725302, “Isosteres of ester derived glucose uptake inhibitors” (Bioorg Med Chem Lett, 2020):

Tests used:
[1] = Inhibition of glucose uptake in human NCI-H1299 cells at 30 uM incubated for 10 mins followed by […][3H]2-deoxyglucose and glucose addition and measured after 30 mins by scintillation counting method relative to control; assay type: functional; conditions: NCI-H1299, 10 min
Summary of the method: (§1)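 H1299 cells held 2 h in serum-free medium, then 30 min in KRP buffer. Treated ±30 µM compound for 10 min, then 37 MBq/L [3H]2-deoxyglucose plus 1 mmol/L glucose in KRP for 30 min uptake. Washed twice with ice-cold PBS, lysed in NaOH, radioactivity by scintillation counting. Replicates triplicate to hexad, repeated at least once; mean ± standard deviation.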

[2] = Stability in human serum assessed as compound remaining incubated for 1 hr; assay type: ADME, cell-free; conditions: read-out: Stabilty
[3] = Stability in human serum assessed as reduction in A549 cell viability at 30 uM measured upto 12 hrs by resazurin assay; assay type: cell-free
Summary of the method: (§2)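 Compound at 30 µM preincubated at 37 °C in DMEM with 10% FBS and 1% Pen/Strep for 0, 1, 2, 4, 6, 9, 12, 24, 48 and 72 h. This medium then applied for 24 h to 5 x 10^3 A549 cells (grown overnight, washed twice with PBS). Resazurin added for 30 min, fluorescence Ex 560/Em 590, normalized to DMSO mock.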

NCI-H1299 [4] = assay: Antiproliferative activity against human NCI-H1299 cells assessed as reduction in cell viability at 30 uM incubated for 48 hrs by MTT assay relative to control; assay type: functional
Summary of the method: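 H1299 cells seeded at 5,000 per well, exposed in hexads to compound at 30 µM or DMSO (<0.5% v/v) for 48 h. MTT then added for 4 h and absorbance read at 570 nm. Conditions run in triplicate, quadruplicate or hexad, experiment repeated at least once; mean ± standard deviation.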

A549 = assay: Antitumor activity in human A549 cells xenografted in NU/J mouse assessed as reduction in tumor volume at 10 mg/kg, ip administered for 10 weeks and measured for every 7 day relative to control; assay type: functional; parameters: scale not given: the % may be the effect or the level left
NCI-H1299 [5] = assay: Antiproliferative activity against human NCI-H1299 cells assessed as reduction in cell viability incubated for 48 hrs by MTT assay; assay type: functional, cell-based; conditions: NCI-H1299, 48 h
[6] = Inhibition of glucose uptake in human NCI-H1299 cells incubated for 10 mins followed by […][3H]2-deoxyglucose and glucose addition and measured after 30 mins by scintillation counting method; assay type: functional, cell-based; summary of the method: as §1
[7] = Stability in human serum assessed as reduction in A549 cell viability at 30 uM measured upto 72 hrs by resazurin assay; assay type: cell-free; summary of the method: as §2

Row | SMILES | inhibition at 30 µM [1] [%] | inhibition at 30 µM (NCI-H1299 [4]) [%] | further results
1 | O=C(Oc1cccc(F)c1OC(=O)c1cccc(O)c1)c1cccc(O)c1 | 92.8 | 56.9 | remaining at 1 h [2]: 25%; Stabilty [3]: Unstable; Activity (A549): 70%
2 | Cc1ccc(C(=O)Nc2ccc(Cl)cc2NC(=O)c2ccc(C)c(O)c2)cc1O | 84.8 | 55 | –
3 | O=C(Nc1ccc(Cl)cc1NC(=O)c1cc(O)ccc1Cl)c1cc(O)ccc1Cl | 89.9 | 45.3 | –
4 | O=C(Nc1ccc(Cl)cc1NC(=O)c1ccc(Br)c(O)c1)c1ccc(Br)c(O)c1 | 97.3 | 54.6 | –
5 | Cc1ccc(O)cc1CNc1ccc(Cl)cc1NCc1cc(O)ccc1C | 82.9 | 46.3 | –
6 | Oc1cc(CNc2ccc(Cl)cc2NCc2ccc(Cl)c(O)c2)ccc1Cl | 52.4 | 70.9 | –
7 | O=C(Nc1ccc(Cl)cc1NC(=O)c1ccc(Cl)c(O)c1)c1ccc(Cl)c(O)c1 | 85.2 | 19 | –
8 | O=C(Nc1ccc(Cl)cc1NC(=O)c1ccc(F)c(O)c1)c1ccc(F)c(O)c1 | 47.8 | 25.7 | –
9 | Oc1cccc(SCc2cccc(F)c2CSc2cccc(O)c2)c1 | 98.1 | -2 | –
10 | Oc1cccc(CNc2ccc(F)cc2NCc2cccc(O)c2)c1 | 39.2 | 37.7 | –
11 | O=C(Nc1ccc(Cl)cc1NC(=O)c1cc(O)cc(Cl)c1)c1cc(O)cc(Cl)c1 | 60.6 | 61.3 | –
12 | Oc1cc(Cl)cc(CNc2ccc(Cl)cc2NCc2cc(O)cc(Cl)c2)c1 | 81.7 | 47.6 | –
13 | O=C(Nc1ccc(Cl)cc1NC(=O)c1cccc(O)c1)c1cccc(O)c1 | 83.7 | 5.9 | –
14 | Cc1ccc(O)cc1C(=O)Nc1ccc(Cl)cc1NC(=O)c1cc(O)ccc1C | 21 | 21 | –
15 | Oc1cccc(OCc2cccc(F)c2COc2cccc(O)c2)c1 | 89.5 | -1.4 | –
16 | Oc1cccc(COc2cccc(F)c2OCc2cccc(O)c2)c1 | 92.6 | 10.6 | –
17 | [O-][S+](Cc1cccc(F)c1C[S+]([O-])c1cccc(O)c1)c1cccc(O)c1 (configuration not stated) | 17.2 | 0.2 | –

Row | SMILES | inhibition at 30 µM [1] [%] | inhibition at 30 µM (NCI-H1299 [4]) [%] | further results
18 | Cc1ccc(CNc2ccc(Cl)cc2NCc2ccc(C)c(O)c2)cc1O | 93.7 | 77.5 | IC50 (NCI-H1299 [5]): 7 µM; IC50 [6]: 1.9 µM; Stabilty [7]: Stable
19 | O=S(=O)(Cc1cccc(F)c1CS(=O)(=O)c1cccc(O)c1)c1cccc(O)c1 | 61.4 | 11.8 | –
20 | Oc1cccc(CNc2ccc(Cl)cc2NCc2cccc(O)c2)c1 | 52.2 | 56.6 | –
21 | O=C(Nc1ccc(F)cc1NC(=O)c1cccc(O)c1)c1cccc(O)c1 | 89.7 | 5.7 | –
22 | COc1ccc(C(=O)Nc2ccc(Cl)cc2NC(=O)c2ccc(OC)c(O)c2)cc1O | 39.5 | 26 | –
23 | Oc1cccc(CNc2cccc(F)c2NCc2cccc(O)c2)c1 | 54.8 | 5 | –
24 | Cc1cc(O)cc(C(=O)Nc2ccc(Cl)cc2NC(=O)c2cc(C)cc(O)c2)c1 | 61.4 | 84.7 | –
25 | O=C(Nc1cccc(F)c1NC(=O)c1cccc(O)c1)c1cccc(O)c1 | 20 | 33.4 | –
26 | Oc1cc(CNc2ccc(Cl)cc2NCc2ccc(Br)c(O)c2)ccc1Br | 69.1 | 74.1 | –
27 | Cc1cc(O)cc(CNc2ccc(Cl)cc2NCc2cc(C)cc(O)c2)c1 | 75 | 60.4 | –
28 | COc1ccc(CNc2ccc(Cl)cc2NCc2ccc(OC)c(O)c2)cc1O | 42.2 | 22 | –
29 | Oc1cc(CNc2ccc(Cl)cc2NCc2ccc(F)c(O)c2)ccc1F | 24.1 | 22.1 | –
30 | O=C(Oc1cccc(O)c1)c1cccc(F)c1C(=O)Oc1cccc(O)c1 | 78.2 | 15.3 | –
31 | Oc1cccc(COc2ccc(Cl)cc2OCc2cccc(O)c2)c1 | 91.2 | 14.3 | –
32 | Oc1ccc(Cl)c(CNc2ccc(Cl)cc2NCc2cc(O)ccc2Cl)c1 | 80.7 | 70.8 | –
33 | Oc1cccc(CCc2cccc(F)c2CCc2cccc(O)c2)c1 | 60.7 | -22.7 | –
